Source: ChEMBL document CHEMBL1132971, “New azolidinediones as inhibitors of protein tyrosine phosphatase 1B with antihyperglycemic properties” (J Med Chem, 2000)
One block for each compound: values may come before it. The source made the active and inactive calls. The calls are words filed in the database; no cut-off is given here.

Experiments:
Mus musculus [1] = assay: Evaluated in vivo for their ability to decrease plasma glucose levels in diabetic C57BL/KsJ ob/ob mouse at a dose 100 mg/kg/day, **p indicates <0.01; format: functional
Method in brief: (§1)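 Mice dosed orally once daily for 4 days; plasma glucose and insulin measured and expressed as percent change versus a vehicle-treated group (mean ± SE, 4-6 mice/group). NS is generally less than -15% change. Significance is versus vehicle-treated mice.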

Mus musculus [2] = assay: Evaluated in vivo for their ability to decrease plasma glucose levels in diabetic C57BL/KsJ db/db mouse at a dose 100 mg/kg/day, *p indicates <0.05; format: functional; method in brief: as §1
Mus musculus [3] = assay: Evaluated for their ability to decrease plasma insulin levels in mouse at a dose 100 mg/kg/day, **p indicates <0.01; format: functional
Method in brief: (§2)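 Diabetic db/db or ob/ob mice dosed orally once daily for 4 days. Plasma glucose and insulin reported as percent change from a vehicle-treated group. 4-6 mice per group. Significance set at p < 0.05 or p < 0.01 versus vehicle; NS means generally less than -15% change.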

[4] = target: T1, Tyrosine-protein phosphatase non-receptor type 1 (Rattus norvegicus, UniProt P20417); assay: Inhibition of PTPase activity using recombinant Protein-tyrosine phosphatase 1B and IR-triphosphopeptide as substrate; ND is no data.
T1 sequence (P20417 whole entry): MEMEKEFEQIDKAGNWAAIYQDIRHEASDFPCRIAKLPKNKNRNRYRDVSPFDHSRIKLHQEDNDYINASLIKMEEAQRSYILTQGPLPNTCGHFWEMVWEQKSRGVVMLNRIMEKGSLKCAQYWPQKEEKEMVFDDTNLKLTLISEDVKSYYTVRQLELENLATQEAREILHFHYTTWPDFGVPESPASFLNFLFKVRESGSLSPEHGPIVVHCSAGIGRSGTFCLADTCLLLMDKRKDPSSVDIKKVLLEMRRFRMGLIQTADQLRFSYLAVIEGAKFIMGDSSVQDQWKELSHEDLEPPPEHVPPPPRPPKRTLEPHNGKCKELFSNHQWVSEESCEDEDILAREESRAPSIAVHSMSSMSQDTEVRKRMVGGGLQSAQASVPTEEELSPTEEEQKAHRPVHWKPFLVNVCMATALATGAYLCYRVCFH

[5] = target: T2, Tyrosine-protein phosphatase non-receptor type 1 (Rattus norvegicus) (UniProt P20417); assay: Inhibition of PTPase (PTP1B) activity in rat hepatic membrane at 50 uM concentration, using pNPP as the substrate; format: cell membranes; conditions: Liver
T2 sequence (whole entry): T1 sequence (P20417 whole entry)
Method in brief: (§3)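 Liver membranes from male Sprague-Dawley rats (100-150 g), about 30 µg protein per well. Preincubated 10 min at 37 °C with compound in 1.25% DMSO in 50 mM HEPES pH 7.4. Then 6.33 mM pNPP for 30 min at 37 °C, stopped with NaOH. p-Nitrophenol read at 410 nm. Run in triplicate. Reported as percent of untreated control.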

Mus musculus [6] = assay: Evaluated in vivo for their ability to decrease plasma glucose levels in diabetic C57BL/KsJ db/db mouse at a dose 100 mg/kg/day; NS=not significant; format: functional, organism-based; method in brief: as §2
[7] = target: T3, Tyrosine-protein phosphatase non-receptor type 1 (Mus musculus) (UniProt P35821); assay: In vivo ability to decrease plasma glucose levels in diabetic C57BL/KsJ ob/ob mouse at a dose 100 mg/kg/day; format: functional, organism-based; method in brief: as §2
T3 sequence (whole entry): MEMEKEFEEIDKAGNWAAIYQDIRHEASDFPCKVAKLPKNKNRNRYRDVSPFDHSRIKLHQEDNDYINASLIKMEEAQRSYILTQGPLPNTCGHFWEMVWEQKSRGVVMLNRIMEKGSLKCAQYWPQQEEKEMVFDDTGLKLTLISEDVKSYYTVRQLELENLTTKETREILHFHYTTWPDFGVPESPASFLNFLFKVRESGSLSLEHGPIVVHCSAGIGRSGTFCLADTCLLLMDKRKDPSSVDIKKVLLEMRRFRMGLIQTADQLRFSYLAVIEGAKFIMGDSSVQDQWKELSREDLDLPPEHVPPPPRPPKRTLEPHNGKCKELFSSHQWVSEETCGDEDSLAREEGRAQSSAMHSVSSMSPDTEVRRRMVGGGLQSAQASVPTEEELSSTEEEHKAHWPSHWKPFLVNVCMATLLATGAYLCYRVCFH

[8] = target: T1, Tyrosine-protein phosphatase non-receptor type 1; assay: Inhibition of PTPase activity in rat hepatic membrane at a concentration of 50 uM using pNPP as the substrate; format: cell membranes, Liver; method in brief: as §3
[9] = target: T2, Tyrosine-protein phosphatase non-receptor type 1 (Rattus norvegicus); assay: Inhibition of PTPase activity using recombinant r-PTP1B as the enzyme and IR-triphosphopeptide as substrate at 50 uM
Method in brief: (§4)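 Rat recombinant PTP1B in 33 mM TRIS-HCl, 2 mM EDTA, 50 mM β-mercaptoethanol, pH 7.4 (about 1000-2000 nmol/min/mg). Preincubated 10 min at 37 °C with or without compound in HEPES buffer pH 7.4. Released phosphate read by malachite green-ammonium molybdate at 650 nm against a phosphate standard. Quadruplicates. IC50 by four-parameter logistic fit.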

[10] = target: T3, Tyrosine-protein phosphatase non-receptor type 1 (Mus musculus); assay: Ability to decrease plasma insulin levels in mouse at a dose 100 mg/kg/day; format: functional, organism-based; method in brief: as §2
Mus musculus [11] = assay: Evaluated for their ability to decrease plasma insulin levels in mouse at a dose 100 mg/kg/day.; format: functional; method in brief: as §1
Mus musculus [12] = assay: Evaluated in vivo for their ability to decrease plasma glucose levels in diabetic C57BL/KsJ ob/ob mouse at a dose 100 mg/kg/day.; format: functional; method in brief: as §1
[13] = target: T1, Tyrosine-protein phosphatase non-receptor type 1; assay: Inhibition of PTPase activity using recombinant r-PTP1B as the enzyme and IR-triphosphopeptide as substrate; method in brief: as §4
Mus musculus [14] = assay: Evaluated in vivo for their ability to decrease plasma glucose levels in diabetic C57BL/KsJ db/db mouse at a dose 100 mg/kg/day; NS is non significant; format: functional, organism-based; method in brief: as §2
[15] = target: T1, Tyrosine-protein phosphatase non-receptor type 1; assay: Inhibition of PTPase activity using recombinant r-PTP1B and IR-triphosphopeptide as substrate; ND is no data.; method in brief: as §4
Mus musculus [16] = assay: Evaluated for their ability to decrease plasma insulin levels in mouse at a dose 100 mg/kg/day,**p indicates <0.01; format: functional; method in brief: as §1
Mus musculus [17] = assay: Evaluated in vivo for their ability to decrease plasma glucose levels in diabetic C57BL/KsJ db/db mouse at a dose 100 mg/kg/day. *p indicates <0.05; format: functional; method in brief: as §1
[18] = target: T2, Tyrosine-protein phosphatase non-receptor type 1 (Rattus norvegicus); assay: Inhibition of PTPase activity using recombinant r-PTP1B as the enzyme and IR-triphosphopeptide as substrate at 10 uM
Method in brief: (§5)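 Recombinant rat PTP1B (human 321-aa form assayed the same way), activity about 1000-2000 nmol/min/mg, preincubated with compound for 10 min at 37 °C in HEPES pH 7.4. The reaction is started with 50 µM triphosphorylated insulin receptor 1142-1153 dodecapeptide and run 30 min at 37 °C. Released phosphate read by malachite green-molybdate at 650 nm, in quadruplicate. Result is percent inhibition versus control.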

[19] = target: T2, Tyrosine-protein phosphatase non-receptor type 1 (Rattus norvegicus); assay: Inhibition of PTPase activity using recombinant Protein-tyrosine phosphatase 1B as the enzyme and IR-triphosphopeptide as substrate at 50 uM; method in brief: as §5
[20] = target: T2, Tyrosine-protein phosphatase non-receptor type 1 (Rattus norvegicus); assay: Inhibition of Protein-tyrosine phosphatase 1B activity in rat hepatic membrane at a concentration of 50 uM using pNPP as the substrate; format: cell membranes; conditions: Liver; method in brief: as §3
Mus musculus [21] = assay: Evaluated in vivo for their ability to decrease plasma glucose levels in diabetic C57BL/KsJ db/db mouse at a dose 100 mg/kg/day.,*p indicates <0.05; format: functional; method in brief: as §1

SMILES: C/C(=C\Cn1oc(=O)[nH]c1=O)c1cccc(OCc2nc(-c3ccccc3)oc2C)c1 (stereo in doubt; 67)
- Decrease (Mus musculus [1]): 30%
- Decrease (Mus musculus [2]): 28%
- Decrease (Mus musculus [3]): 75%
- IC50 [4]: Not significant

SMILES: C/C(=C\CC1SC(=O)NC1=O)c1cccc(OCc2nc(-c3ccccc3)oc2C)c1 (stereo not given)
- inhibition [5]: 5%
- Decrease (Mus musculus [6]): inactive

SMILES: Cc1oc(-c2ccc(C(F)(F)F)cc2)nc1COc1cccc(C#CC(C)n2oc(=O)[nH]c2=O)c1 (stereo not given)
- Decrease (Mus musculus [16]): 91%
- Decrease (Mus musculus [17]): 30%
- Decrease (Mus musculus [1]): 32%
- inhibition [5]: 56%
- inhibition [18]: 47%

SMILES: CCCC/C(=C\Cn1oc(=O)[nH]c1=O)c1cccc(Oc2cc(Cl)cc(Cl)c2)c1
- Inhibition % [8]: 23%
- IC50 [13]: 1600 nM

SMILES: CC/C(=C/Cn1oc(=O)[nH]c1=O)c1cccc(OCc2nc(-c3ccc(C(F)(F)F)cc3)oc2C)c1
- Decrease (Mus musculus [2]): 65%
- Decrease [7]: Not significant
- inhibition [19]: 80%
- inhibition [20]: 56%
- Decrease [10]: Not significant

SMILES: CC/C(=C\c1cccc(OCc2nc(-c3ccc(C(F)(F)F)cc3)oc2C)c1)n1oc(=O)[nH]c1=O
- Decrease (Mus musculus [21]): 24%
- Decrease [7]: Not significant
- inhibition [5]: 58%
- IC50 [15]: Not significant
- Decrease [10]: Not significant

Second part, led by results:

- Decrease [7]: Not significant
- Inhibition % [8]: 27%
- inhibition [9]: 1.4%
- Decrease [10]: Not significant
SMILES: Cc1oc(-c2ccc(C(F)(F)F)cc2)nc1COc1cccc(/C(=C/Cn2oc(=O)[nH]c2=O)c2ccc(Cl)cc2)c1

- IC50 [13]: 300 nM
SMILES: C/C(=C\Cn1oc(=O)[nH]c1=O)c1cccc(OCc2nc(-c3ccc(C(F)(F)F)cc3)oc2-c2ccccc2)c1
- Decrease (Mus musculus [11]): 30%
- Decrease (Mus musculus [12]): 25%

- Decrease [7]: Not significant
- inhibition [5]: 49%
- IC50 [15]: Not significant
- Decrease [10]: Not significant
SMILES: Cc1oc(-c2ccc(C(F)(F)F)cc2)nc1COc1cccc(/C=C/Cn2oc(=O)[nH]c2=O)c1
- Decrease (Mus musculus [14]): inactive

- Decrease [7]: Not significant
- inhibition [5]: 63%
- IC50 [13]: 1600 nM
- Decrease [10]: Not significant
SMILES: C/C(=C\Cn1oc(=O)[nH]c1=O)c1ccc(OCCc2nc(-c3ccc(C(F)(F)F)cc3)oc2C)cc1
- Decrease (Mus musculus [14]): inactive
